# Hits are enriched below; roughly 3.5% of the tested compounds scored in any of these assays.
# Ecoli rRNA inh: inhibitors of bacterial rRNA selective over humanized ribosomes. E. coli WT GFP vs humanized-ribosome RFP mutants, fluorescence, 24 h; stronger effect = lower value; DMSO median 0, no signal -100. GFP signal change (wild-type ribosome), % (test concentration not listed). 350,000 compounds, 1.6% hits. AID 720706;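 active means significant combined selectivity score with lowered wild-type GFP, culture density cut under 30%, mutant RFP and density less affected; inactive means any of these conditions unmet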
# Env fusion inh: blocks HIV Env-driven cell-cell fusion. HeLa-JRFL Env/CEM21 cell fusion, luciferase. inhibition, % at 12.3 µM. 360,000 compounds, 1.1% hits. AID 651610;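 active means mean replicate inhibition score of at least 50 and every replicate individually at or above 50; inconclusive means only one of the two criteria met; inactive means mean below 50 and not all replicates reaching 50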;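 further: 0% = plate neutral controls and 100% = maraviroc near 300 nM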
# FN deposition inh: fibronectin deposition inhibition. AH1F fibroblasts, Alexa488-fibronectin deposition fluorescence, overnight. inhibition, % at 12.6 µM. 350,000 compounds, 0.086% hits. AID 743247;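 active means mean inhibition across replicates of 30% or more, regardless of how many single replicates reach that level; inconclusive means mean under 30% yet at least half of replicates reach 30%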;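 further: positive control wells lacked labelled fibronectin entirely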
#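 material = AH1F fibroblast monolayer depositing Alexa488-labelled fibronectin into matrix | amount = 10000 AH1F cells/well | buffer or medium = DMEM plus 2% serum, read in PBS | incubation = 1 h cell adhesion before compound, then overnight fibronectin incubation | detection = fluorescence at 485 nm excitation, 525 nm emission | evaluation = percent inhibition as loss of matrix-bound fibronectin fluorescence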
# DENV2 CPE rescue: protects cells from dengue virus 2 cytopathic effect. DENV2-infected cells, cytopathic effect rescue, plate reader. CPE inhibition, % at 9.99 µM. 350,000 compounds, 1.7% hits; in the data active means CPE inhibition above about 20%, passing the limit was not always enough; inconclusive means no clear call, values can overlap the other calls; tested in BHK-21 cells;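 further: 0% = median of neutral control wells and 100% = median of positive control wells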
# PglD DTNB: PglD (C. jejuni) enzyme inhibition. purified PglD enzyme, DTNB colorimetric CoA detection. inhibition, % at 12.5 µM. 360,000 compounds, 0.098% hits. AID 602405; in the data active means inhibition above about 16%, passing the limit was not always enough; inconclusive means no clear call, values can overlap the other calls
# PGC1a acetyl inh: lowers PGC1a acetylation signal in U2OS cells. AlphaScreen anti-acetyl-lysine; with virally co-expressed GCN5 acetyltransferase. inhibition, % at 15.6 µM. 350,000 compounds, 0.17% hits. AID 651687;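 active means every replicate shows inhibition of at least 40%; inconclusive means mean inhibition at least 40% but some replicate below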;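 further: 0% = neutral control wells and 100% = positive control wells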
# * hit, by the source's call; ? = inconclusive; . = no result shown; [ ] = another dose, or the depositor's remark.
SMILES,Ecoli rRNA inh,Env fusion inh,FN deposition inh,DENV2 CPE rescue,PglD DTNB,PGC1a acetyl inh
O=C(C[C@H]1CC[C@H](NC(=O)C2CCOCC2)[C@H](CO)O1)NCC1CC1,1,.,.,-2,.,-7
C[C@@H]1CCCCO[C@@H](CN(C)C(=O)Nc2ccc(C(F)(F)F)cc2)[C@H](C)CN([C@H](C)CO)C(=O)c2cc(NS(=O)(=O)c3ccc(F)cc3)ccc2O1,5,-78[16.7 µM],-8,69*,-1,-1
COc1ccc2c3c([nH]c2c1)[C@H](CO)N(C(=O)NC(C)C)CC31CN(C(=O)C2CCCCC2)C1,0,.,.,?,.,3
O=C(COC(=O)CNC(=O)c1ccc(Cl)cc1)Nc1ncc(C(F)(F)F)cc1Cl,4,7,-1,76*,.,.
Cc1ccccc1N1CCN(Cc2ccc(Br)o2)CC1,-27*,7,-1,-3,-4,-4
CC(=O)Nc1nc2cc3c(cc2s1)OCCO3,-6,-6,-1,1,-1,.
Cc1cc2c3c(c1)C(C)CC(C)(C)N3C(=O)C2=O (stereo not given),5,1,.,-4,.,-3
O=S(=O)(c1ccccc1)N1CCC(O)(CSc2ccc(Cl)cc2)CC1,.,61*,.,.,-2,0
Cc1ccccc1N1C(=O)CC(c2c[nH]c3ccccc23)C1=O (stereo not given),0,15,17,.,.,0
COC(=O)c1c(C)nc(C)c(C(=O)OC)c1-c1ccsc1,-40*,4,8,1,-4,2
C[C@H](CO)N1C[C@H](C)[C@H](CN(C)S(=O)(=O)c2cccc(F)c2)Oc2ncc(-c3ccc(F)cc3)cc2C1=O,-6,28[16.7 µM],-3,0,26,0
C[C@@H]1CN([C@@H](C)CO)C(=O)c2cc(NC(=O)Nc3ccc(C(F)(F)F)cc3)ccc2O[C@@H](C)CCCCO[C@H]1CN(C)Cc1ccc(C(F)(F)F)cc1,0,42[16.7 µM],2,-4,2,9
CCCCOc1ccc(C(=O)NCCN2CCC(n3c(=O)[nH]c4ccccc43)CC2)cc1,-45*,11,2,4,.,.
C[C@@H]1CCCCO[C@@H](CN(C)S(=O)(=O)c2cccs2)[C@H](C)CN([C@H](C)CO)C(=O)c2cc(NC(=O)CCC(F)(F)F)ccc2O1,-4,-25[16.7 µM],.,?,3,-6
Cc1cccc(Cl)c1NC(=O)N1CCCN(c2nc3ccc(Cl)cc3s2)CC1,13,10,4,-5,6,9
C[C@@H]1CN([C@H](C)CO)C(=O)Cc2cc(NC(=O)CCC(F)(F)F)ccc2O[C@@H]1CN(C)Cc1ccc(C(=O)Nc2ccccc2N)cc1,-2,-82[16.7 µM],16,38*,-3,-1
CCOc1ccc(CCn2c(-c3ccco3)nc3ccccc3c2=O)cc1OCC,.,62*,3,.,-4,.
C[C@@H]1CCCCO[C@H](CN(C)C(=O)Nc2cccc3ccccc23)[C@@H](C)CN([C@@H](C)CO)C(=O)c2cc(NS(=O)(=O)c3cn(C)cn3)ccc2O1,-3,0[16.7 µM],.,89*,-1,-2
COc1ccc(CN(C)C[C@@H]2Oc3c(NC(=O)Nc4ccc(OC)cc4)cccc3C(=O)N([C@H](C)CO)C[C@H]2C)cc1,-6,-44[16.7 µM],.,42*,-6,23
O=C(C1CCCCC1)N1CC2(C1)[C@@H](c1ccccc1)[C@@H](CO)N2Cc1nccs1,-4,.,0,28*,.,.
Cc1ccc(NS(=O)(=O)c2ccc(C(=O)NCCCN3CCCC3=O)cc2)cc1,2,-2,-7,103*,0,.
C[C@H]1CN([C@@H](C)CO)C(=O)c2cccc(NC(=O)C3CC3)c2O[C@@H]1CN(C)S(C)(=O)=O,4,-10[16.7 µM],.,0,-2,5
C[C@@H]1CN([C@@H](C)CO)C(=O)c2cc(-c3cccnc3)cnc2O[C@@H]1CN(C)C(=O)NC1CCCC1,5,-19[16.7 µM],-7,-12,5,4
CCCCCCC1CCC(C(=O)NC(CCSC)C(=O)NC(C(=O)OC)C(C)C)CC1 (stereo not given),.,57*,-9,.,1,-1
O=C(c1cc(COc2ccc(F)cc2Cl)on1)N1CCc2ccccc2C1,8,4,-4,-10,1,.
SMILES,Ecoli rRNA inh,Env fusion inh,FN deposition inh,DENV2 CPE rescue,PglD DTNB,PGC1a acetyl inh
CCN(CC)CCCN(C(=O)c1ccc(OC)cc1)c1nc(-c2ccc(OC)cc2)cs1,-35*,23,0,-22,-6,-1
CC(=O)Nc1ccccc1OCc1nnc(-c2ccc(Cl)cc2)o1,-23,-14,10,-5,-2,8
C[C@H](O)[C@@]1(O)CC[C@H]2[C@@H]3CC[C@@H]4C[C@H](O)CC[C@]4(C)[C@H]3CC[C@@]21C,-6,.,.,-20,2,-3
COc1cccc(/C=C/C(=O)Nc2ccc3nc4n(c(=O)c3c2)CCCC4)c1OC,-23*,11,9,?,.,.
Cc1ccc(S(=O)(=O)Nc2ccc3c(c2)CC(=O)N([C@@H](C)CO)C[C@@H](C)[C@H](CN(C)C(=O)Nc2cccc4ccccc24)O3)cc1,0,.,.,6,.,-7
COc1ccc2[nH]c3c(=O)n(CCCCC(=O)NCCN4CCCC4)c(=S)[nH]c3c2c1,-29*,.,.,0,-2,-5
Nc1n[nH]c(C2CC2)c1N=Nc1ccc(Cl)cc1,-9,-7,1,0,-6,12
CCCNC(=O)Nc1ccc2c(c1)C(=O)N(C)C[C@@H](OC)[C@H](C)CN(C)[C@@H](C)CO2,2,3[16.7 µM],-3,-1,-1,0
COCCN1C(=O)CN(S(C)(=O)=O)CC1(C)C(=O)Nc1ccc2c(c1)OCCO2 (stereo not given),.,1,0,33*,.,.
CC1(C)C(=O)Nc2ccccc2N1C(=O)COC(=O)c1cccnc1,-1,64*,-20,-5,-3,3
C[C@@H]1CC[C@]2(O[C@H](CCO)C[C@H](O)[C@H]2O)O1,12,-9,4,39*,11,-7
C/C=C/c1ccc([C@H]2[C@@H](CNS(C)(=O)=O)N(CC3CCCC3)[C@H]2CO)cc1,0,.,3,51*,8,-11
Clc1ccc2nc(C3CCCCC3)c(CC3CCCCC3)n2c1,.,-63,-1,38*,5,-7
CO[C@@H]1CN(C)C(=O)c2ccc(NC(=O)Nc3ccccc3F)cc2OC[C@H](C)N(C)C[C@H]1C,0,.,9,-2,-1,-5
Cc1ccc(S(=O)(=O)Nc2cccc3c2O[C@H](CN(C)Cc2ccc(Cl)c(Cl)c2)[C@@H](C)CN([C@@H](C)CO)C3=O)cc1,1,38[16.7 µM],1,.,.,-50
COc1ccc2c3c(n(C)c2c1)[C@@H](CO)N(Cc1ccccc1F)CC31CN(CC2CC2)C1,3,.,.,.,.,.
O=C(NCc1cccc(C(F)(F)F)c1)C1CC(c2ccccc2[N+](=O)[O-])=NO1 (stereo not given),-33*,-12,-1,10,6,5
